Assay results from the array DNA melting data of Ke et al. (doi:10.1101/2024.01.08.574731).

Columns and labels:
[1] = folding enthalpy; higher = less favourable; fluorescence melt of hairpins on a sequencing array, two-state fit; details: sodium 0.088 M
Summary of the method: (§1)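 Library hairpins on a sequenced MiSeq flow cell carried annealed Cy3 and quencher oligos, and their Cy3 fluorescence was imaged in 50 mM Na-HEPES pH 8.0 with 25 mM NaCl, in 2.5 °C steps up to 60 °C. Signals were normalised to Cy3 before quenching and to control constructs. Melting temperature and folding enthalpy were obtained from bootstrapped two-state fits, combined by inverse-variance weighting across four replicates, and the fitted temperatures were then raised by 9.35 °C to match UV melts.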

[2] = melting temperature; fluorescence melt of hairpins on a sequencing array, two-state fit, raised by 9.35 °C to match UV melts; details: sodium 0.088 M
Summary of the method: as §1

Row | Sequence | folding enthalpy [1] [kcal/mol] | Tm [2] [°C]
1 | GACTGAGGAAACTCAGTC (((((((....))))))) | -34.8 | 61.5
2 | GACTGAGGAAACTTGGTC (((..((....))..))) | -15.7 | 32.7
3 | GACTGCCCGAAAGGGGTC (((..(((....)))))) | -9.57 | 35.6
4 | GACTGCGAAAGCAAAGTC ((((((....)))..))) | -21.7 | 47
5 | GACTGCGAAAGCAATGTC ((((((....)))..))) | -14.9 | 44.3
6 | GACTGCGAAAGCAGAGTC ((((((....)))..))) | -11.8 | 45.1
7 | GACTGCGAAAGCAGCGTC ((((((....)))..))) | -10.3 | 50.7
8 | GACTGCGAAAGCATAGTC ((((((....)))..))) | -19.4 | 46.9
9 | GACTGCGAAAGCATCGTC ((((((....)))..))) | -12.2 | 47.1
10 | GACTGCGAAAGCATGGTC ((((((....)))..))) | -14.9 | 42.7
11 | GACTGCGCGAAAGCGGTC (((..(((....)))))) | -11.3 | 48
12 | GACTGGAAACAGTC (((((....))))) | -35.1 | 51.7
13 | GACTGGCCGAAAGGCGTC (((..(((....)))))) | -11.8 | 50.8
14 | GACTGGCGAAAGCCTGTC (((.(((....))).))) | -21.6 | 68.9
15 | GACTGTGCGAAAGCAGTC (((..(((....)))))) | -18 | 45.1
16 | GACTGTGGAAACGCAGTC (((((.(....).))))) | -31.7 | 51.9
17 | GACTTCCGAAAGGAGGTC (((.(((....))).))) | -36.6 | 54.8
18 | GACTTGCCGAAAGGCGTC (((..(((....)))))) | -11.6 | 36.4
19 | GACTTGGGAAACCAAATC ((.((((....)))).)) | -14 | 28
20 | GACTTTGGAAACGAAGTC (((((.(....).))))) | -29.4 | 44.6
21 | GAGAAACGAAAGTTCCTC (((.(((....))).))) | -27 | 36.5
22 | GAGAACGAAAGTTCGCTC ((((((....)))..))) | -19.8 | 53.6
23 | GAGAACGAAAGTTTCTC ((((((....))).))) | -25.1 | 43.5

Row | Sequence | folding enthalpy [1] [kcal/mol] | Tm [2] [°C]
24 | GAGAACGAAAGTTTGCTC ((((((....)))..))) | -16.8 | 28.6
25 | GAGAACGGAAACGTCCTC (((.(((....))).))) | -24.5 | 40.2
26 | GAGAACGGAAACGTTCCC (.(((((....))))).) | -11.9 | 40
27 | GAGAAGGGAAACCTCCTC (((.(((....))).))) | -17.7 | 28.8
28 | GAGAATGGAAACATTCCC (.(((((....))))).) | -19.6 | 31.2
29 | GAGACAACGAAAGTTCTC (((..(((....)))))) | -20.4 | 28.3
30 | GAGACACGAAAGTGCCTC (((.(((....))).))) | -33.4 | 51.3
31 | GAGACAGCGAAAGCTCTC (((..(((....)))))) | -9.49 | 45.5
32 | GAGACCCGAAAGGGACTC (((.(((....))).))) | -32.4 | 57.6
33 | GAGACCGAAAGGTCCTC ((((((....))).))) | -10.4 | 53.6
34 | GAGACCGAAAGGTGACTC ((((((....)))..))) | -13.8 | 35.6
35 | GAGACCGGAAACGGCCTC (((.(((....))).))) | -28.1 | 50.8
36 | GAGACCGGAAACGGTCCC (.(((((....))))).) | -10.2 | 46.9
37 | GAGACCGGAAACGGTTTC ((.((((....)))).)) | -22.5 | 49.5
38 | GAGACGGGAAACCGCCTC (((.(((....))).))) | -33.7 | 49.1
39 | GAGAGAGGAAACCCTCTC (((((.(....).))))) | -20.2 | 42.5
40 | GAGAGAGGAAACTCTCCC (.(((((....))))).) | -17 | 37
41 | GAGAGCGAAAGCTAACTC ((((((....)))..))) | -12.7 | 33
42 | GAGAGCGAAAGCTCACTC ((((((....)))..))) | -12 | 55.5
43 | GAGAGCGAAAGCTCGCTC ((((((....)))..))) | -13 | 66.9
44 | GAGAGCGAAAGCTGACTC ((((((....)))..))) | -13.3 | 32.3
45 | GAGAGCGAAAGCTGCCTC ((((((....)))..))) | -11.1 | 27.4
46 | GAGAGCGAAAGCTGGCTC ((((((....)))..))) | -13.5 | 37.2

Row | Sequence | folding enthalpy [1] [kcal/mol] | Tm [2] [°C]
47 | GAGAGCGAAAGCTTCTC ((((((....))).))) | -21.9 | 48
48 | GAGAGCGCGAAAGCGCTC (((..(((....)))))) | -6.4 | 63.2
49 | GAGAGGCCGAAAGGCCTC (((..(((....)))))) | -7.49 | 65.9
50 | GAGAGGCGAAAGCCCCTC (((.(((....))).))) | -17.3 | 51.7
51 | GAGAGGGAAACCTCTC ((((((....)))))) | -36.2 | 55.3
52 | GAGAGTACGAAAGTACTC (((..(((....)))))) | -11.7 | 55.2
53 | GAGAGTGGAAACACTCCC (.(((((....))))).) | -13.7 | 38.1
54 | GAGATAGAAATATCTC ((((((....)))))) | -26.9 | 39
55 | GAGATAGCGAAAGCTCTC (((..(((....)))))) | -15.9 | 40
56 | GAGATAGGAAACTATCCC (.(((((....))))).) | -16.4 | 30.1
57 | GAGATCCCGAAAGGGCTC (((..(((....)))))) | -12 | 34.9
58 | GAGATCCGAAAGGAGCTC (((.(((....))).))) | -44.9 | 60.8
59 | GAGATCGGAAACGATCTC (((((((....))))))) | -43 | 66.8
60 | GAGATGCGAAAGCAGCTC (((.(((....))).))) | -34.6 | 69.1
61 | GAGATGGCGAAAGCCCTC (((..(((....)))))) | -10.3 | 32.8
62 | GAGATTGGAAACGATCTC (((((.(....).))))) | -36.1 | 44.2
63 | GAGCAACGAAAGTTCCTC (((.(((....))).))) | -13.6 | 32.3
64 | GAGCAACGAAAGTTTCTC (((.(((....))).))) | -26.3 | 37
65 | GAGCACACGAAAGTGCTC (((..(((....)))))) | -33.4 | 57.8
66 | GAGCACCGAAAGGTCCTC (((.(((....))).))) | -22.2 | 40.8
67 | GAGCACCGAAAGGTCTC (((.(((....)))))) | -24.1 | 47.6
68 | GAGCACGAAAGTGAGCTC ((((((....)))..))) | -25.4 | 49.6
69 | GAGCACGAAAGTGTACTC ((((((....)))..))) | -15.4 | 37.5

Row | Sequence | folding enthalpy [1] [kcal/mol] | Tm [2] [°C]
70 | GAGCACGAAAGTGTGCTC ((((((....)))..))) | -31.2 | 58.6
71 | GAGCACGGAAACGTACTC (((.(((....))).))) | -32.9 | 45.4
72 | GAGCAGCGAAAGCTCCTC (((.(((....))).))) | -15.2 | 37.5
73 | GAGCAGCGAAAGCTCTC (((.(((....)))))) | -17.6 | 47.4
74 | GAGCATGAAAATGCTC ((((((....)))))) | -33 | 63.2
75 | GAGCATGCGAAAGCACTC (((..(((....)))))) | -8.93 | 27
76 | GAGCCACCGAAAGGTCTC (((..(((....)))))) | -12.2 | 29.7
77 | GAGCCAGGAAACTGACTC (((.(((....))).))) | -36.8 | 44
78 | GAGCCCGAAAGGGCCTC ((((((....))).))) | -8.72 | 58.9
79 | GAGCCCGAAAGGGTTCTC ((((((....)))..))) | -19.9 | 66.9
80 | GAGCCCGGAAACAGGCCC (.(((.(....).))).) | -8.46 | 27.1
81 | GAGCCCGGAAACGGACTC (((.(((....))).))) | -33.1 | 52.4
82 | GAGCCGCCGAAAGGCCTC (((..(((....)))))) | -8.95 | 33.1
83 | GAGCCGCGAAAGCGCCTC (((.(((....))).))) | -16 | 46.4
84 | GAGCCGCGAAAGCGCTC (((.(((....)))))) | -16.7 | 58.9
85 | GAGCCGCGAAAGCGTCTC (((.(((....))).))) | -22.4 | 54.3
86 | GAGCCGGGAAACCAGCTC ((((.((....)).)))) | -37.8 | 48
87 | GAGCCTGGAAACAAGCTC ((((.((....)).)))) | -29.8 | 38.6
88 | GAGCCTGGAAACAGGCCC (.(((((....))))).) | -10.9 | 47.8
89 | GAGCGACGAAAGTCTCTC (((.(((....))).))) | -29.5 | 46
90 | GAGCGAGGAAACCCGCTC (((((.(....).))))) | -32.5 | 54.7
91 | GAGCGCCCGAAAGGGCTC (((..(((....)))))) | -6.69 | 29.4
